The source of these data is ChEMBL document CHEMBL5046221, “Identification of Pyrimidine-Based Lead Compounds for Understudied Kinases Implicated in Driving Neurodegeneration” (J Med Chem, 2022).

Each structure is given as a SMILES string. Bounds are passed on as bounds.

The term IC50 denotes the point on the concentration scale where inhibition reaches its midpoint.

Series [1] has as its target High affinity nerve growth factor receptor (Homo sapiens, UniProt P04629). Description: Inhibition of human TrkA (440 to end residues) using KKKSPGEYVNIEFG as substrate measured after 40 mins in presence of [gamma33P]ATP by scintillation counting method. The essentials:
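Eurofins radiometric kinase assay run at ATP equal to Km for each kinase. 9-point dose–response in duplicate gives the IC50.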

Series [2] deals with T1, Serine/threonine-protein kinase 17A (Homo sapiens, UniProt Q9UEE5).
T1 sequence (Q9UEE5 whole entry): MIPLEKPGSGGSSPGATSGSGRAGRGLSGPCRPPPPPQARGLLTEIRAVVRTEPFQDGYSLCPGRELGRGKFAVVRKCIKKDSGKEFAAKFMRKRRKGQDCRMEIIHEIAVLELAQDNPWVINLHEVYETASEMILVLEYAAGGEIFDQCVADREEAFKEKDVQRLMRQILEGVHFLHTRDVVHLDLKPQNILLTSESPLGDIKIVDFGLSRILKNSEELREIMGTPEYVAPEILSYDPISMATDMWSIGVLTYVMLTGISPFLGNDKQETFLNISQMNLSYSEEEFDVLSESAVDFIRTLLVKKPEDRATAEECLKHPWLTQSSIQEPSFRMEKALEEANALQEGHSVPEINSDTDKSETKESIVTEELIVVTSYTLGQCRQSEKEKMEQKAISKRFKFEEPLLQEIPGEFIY
Description: Displacement of tracer K9 from NLuc fused DRAK1 (unknown origin) expressed in HEK293 cells by NanoBRET assay. It is filed as cell-based. (In general: Bioluminescence resonance energy transfer reports proximity on the nanometre scale.)

Series [3] can be described thus: Kinetic solubility of compound in PBS at pH 7.4 incubated for 24 hrs by chemiluminscent nitrogen detection method. The conditions noted are these: buffer, pH 7.4, 24 h. The format is physicochemical. The essentials:
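Filtrates were quantified by total chemiluminescent nitrogen determination against a calibration curve, with correction for background nitrogen from DMSO and medium.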

The nature of series [4]: Effective permeability in PBS at 7.4 incubated for 5 hrs by PAMPA analysis. The conditions noted are these: pH 7.4, 5 h. The format is ADME. In outline: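 PAMPA: DMSO stocks were diluted in PBS pH 7.4 and placed in the donor compartment, with PBS pH 7.4 in the acceptor, for 5 h. Both compartments were quantified by CLND against a calibration curve, with background nitrogen correction. Effective permeability was calculated from donor and acceptor concentrations using measured rather than assumed solubility.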
(In general: PAMPA measures passive passage across an artificial lipid membrane.)

Series [5] addresses T2, NUAK family SNF1-like kinase 1 (Homo sapiens, UniProt O60285).
T2 sequence (O60285 whole entry): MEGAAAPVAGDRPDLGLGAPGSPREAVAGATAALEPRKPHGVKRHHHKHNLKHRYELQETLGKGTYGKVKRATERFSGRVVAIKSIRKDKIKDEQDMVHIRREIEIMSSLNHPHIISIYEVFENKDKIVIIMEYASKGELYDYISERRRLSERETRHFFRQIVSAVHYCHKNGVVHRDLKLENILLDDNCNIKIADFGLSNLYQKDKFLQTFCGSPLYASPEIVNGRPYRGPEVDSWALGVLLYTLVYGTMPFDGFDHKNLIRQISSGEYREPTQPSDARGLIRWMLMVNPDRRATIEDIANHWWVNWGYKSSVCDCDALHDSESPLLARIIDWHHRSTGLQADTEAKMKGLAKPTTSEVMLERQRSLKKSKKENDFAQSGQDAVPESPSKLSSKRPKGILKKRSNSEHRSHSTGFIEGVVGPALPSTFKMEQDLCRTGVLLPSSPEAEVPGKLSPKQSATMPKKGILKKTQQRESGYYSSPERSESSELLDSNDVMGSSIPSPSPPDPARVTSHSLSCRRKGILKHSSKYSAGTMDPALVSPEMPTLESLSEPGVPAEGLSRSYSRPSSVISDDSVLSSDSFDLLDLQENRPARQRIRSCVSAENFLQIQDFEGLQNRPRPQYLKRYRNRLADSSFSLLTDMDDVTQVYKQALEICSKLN
Description: Inhibition of recombinant human ARK5 (2 to end residues) using KKKVSRSGLYRSPSMPENLNRPR as substrate incubated for 40 mins in presence of [gamma-33ATP] by scintillation counting based radiometry assay. In outline: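 Eurofins radiometric enzymatic assay with ATP at Km for each kinase. IC50 was derived from a 9-point dose–response curve run in duplicate.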

Series [6] addresses Aurora kinase B (Homo sapiens) (UniProt Q96GD4). Description: Inhibition of full length recombinant human AURKB using AKRRRLSSLRA as substrate at 1 uM incubated for 40 mins in presence of [gamma-33P-ATP] by radiometric scintillation assay relative to control. In outline: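 Eurofins radiometric kinase assay with ATP at Km for each kinase. Compound was tested at a single 1 μM concentration in duplicate, and the result is reported as percent of control.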

Series [7] deals with T3, Serine/threonine-protein kinase TBK1 (Homo sapiens, UniProt Q9UHD2).
T3 sequence (Q9UHD2 whole entry): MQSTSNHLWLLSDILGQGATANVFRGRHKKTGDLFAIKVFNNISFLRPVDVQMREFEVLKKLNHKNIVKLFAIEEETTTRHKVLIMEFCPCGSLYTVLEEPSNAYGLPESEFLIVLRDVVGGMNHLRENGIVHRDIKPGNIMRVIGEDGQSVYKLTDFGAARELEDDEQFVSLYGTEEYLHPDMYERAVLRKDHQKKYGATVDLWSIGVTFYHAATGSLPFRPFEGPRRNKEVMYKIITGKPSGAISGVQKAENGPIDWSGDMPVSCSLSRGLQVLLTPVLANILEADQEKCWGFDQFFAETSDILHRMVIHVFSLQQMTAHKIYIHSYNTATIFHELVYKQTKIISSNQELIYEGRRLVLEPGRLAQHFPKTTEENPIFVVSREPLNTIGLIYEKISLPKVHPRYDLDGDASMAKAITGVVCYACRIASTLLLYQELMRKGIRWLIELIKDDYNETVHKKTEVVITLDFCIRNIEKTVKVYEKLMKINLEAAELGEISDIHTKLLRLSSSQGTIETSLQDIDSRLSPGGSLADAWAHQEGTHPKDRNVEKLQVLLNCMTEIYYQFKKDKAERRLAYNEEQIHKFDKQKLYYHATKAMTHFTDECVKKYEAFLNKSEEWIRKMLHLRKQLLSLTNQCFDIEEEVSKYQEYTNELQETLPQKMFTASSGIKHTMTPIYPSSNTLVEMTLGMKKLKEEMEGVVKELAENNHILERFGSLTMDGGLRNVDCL
Kind of series: Displacement of tracer K5 from NLuc fused TBK1 (unknown origin) expressed in HEK293 cells by NanoBRET assay. It is filed as cell-based. In outline: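 HEK293 cells grown in DMEM with 10% FBS at 37 °C, 5% CO2. NanoBRET assay run in dose–response per manufacturer's protocol with tracer K-5 at 0.5 μM. SEM calculated for assays run more than once.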

Series [8] has as its target MAP/microtubule affinity-regulating kinase 3 (Homo sapiens, UniProt P27448). Description: Displacement of tracer K9 from NLuc fused MARK3 (unknown origin) expressed in HEK293 cells by NanoBRET assay. The format is cell-based.

Chain of High affinity nerve growth factor receptor (P04629 whole entry): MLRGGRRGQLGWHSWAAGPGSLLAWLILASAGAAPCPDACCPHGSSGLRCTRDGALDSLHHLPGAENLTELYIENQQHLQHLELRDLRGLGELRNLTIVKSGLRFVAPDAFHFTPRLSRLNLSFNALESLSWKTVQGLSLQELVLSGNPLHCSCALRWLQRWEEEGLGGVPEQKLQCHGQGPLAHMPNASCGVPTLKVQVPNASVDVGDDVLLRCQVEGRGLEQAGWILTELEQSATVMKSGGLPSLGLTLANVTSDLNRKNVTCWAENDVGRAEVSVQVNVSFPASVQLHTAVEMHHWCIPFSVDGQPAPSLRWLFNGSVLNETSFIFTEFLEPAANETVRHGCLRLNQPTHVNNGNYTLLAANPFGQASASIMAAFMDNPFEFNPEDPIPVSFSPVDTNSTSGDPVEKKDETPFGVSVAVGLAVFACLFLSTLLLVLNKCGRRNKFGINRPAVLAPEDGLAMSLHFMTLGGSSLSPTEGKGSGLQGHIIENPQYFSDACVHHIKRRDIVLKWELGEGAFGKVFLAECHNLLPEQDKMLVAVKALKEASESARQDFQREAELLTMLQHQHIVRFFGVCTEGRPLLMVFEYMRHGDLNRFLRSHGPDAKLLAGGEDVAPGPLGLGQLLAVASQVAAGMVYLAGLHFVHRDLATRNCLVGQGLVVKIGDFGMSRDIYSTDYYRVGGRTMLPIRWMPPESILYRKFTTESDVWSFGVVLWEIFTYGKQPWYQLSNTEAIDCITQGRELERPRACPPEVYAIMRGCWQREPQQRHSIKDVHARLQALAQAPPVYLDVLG
Chain of Aurora kinase B (Homo sapiens) (Q96GD4 whole entry): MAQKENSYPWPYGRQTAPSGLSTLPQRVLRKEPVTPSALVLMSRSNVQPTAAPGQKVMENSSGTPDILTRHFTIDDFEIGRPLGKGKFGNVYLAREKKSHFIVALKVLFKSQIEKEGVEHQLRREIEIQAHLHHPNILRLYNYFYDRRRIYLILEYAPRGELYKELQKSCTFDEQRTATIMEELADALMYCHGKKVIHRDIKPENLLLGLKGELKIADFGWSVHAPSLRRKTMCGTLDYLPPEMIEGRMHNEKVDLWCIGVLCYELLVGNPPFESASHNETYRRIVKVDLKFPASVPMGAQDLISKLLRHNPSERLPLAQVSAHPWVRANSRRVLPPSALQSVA
Chain of MAP/microtubule affinity-regulating kinase 3 (P27448 whole entry, the tested form may be a part): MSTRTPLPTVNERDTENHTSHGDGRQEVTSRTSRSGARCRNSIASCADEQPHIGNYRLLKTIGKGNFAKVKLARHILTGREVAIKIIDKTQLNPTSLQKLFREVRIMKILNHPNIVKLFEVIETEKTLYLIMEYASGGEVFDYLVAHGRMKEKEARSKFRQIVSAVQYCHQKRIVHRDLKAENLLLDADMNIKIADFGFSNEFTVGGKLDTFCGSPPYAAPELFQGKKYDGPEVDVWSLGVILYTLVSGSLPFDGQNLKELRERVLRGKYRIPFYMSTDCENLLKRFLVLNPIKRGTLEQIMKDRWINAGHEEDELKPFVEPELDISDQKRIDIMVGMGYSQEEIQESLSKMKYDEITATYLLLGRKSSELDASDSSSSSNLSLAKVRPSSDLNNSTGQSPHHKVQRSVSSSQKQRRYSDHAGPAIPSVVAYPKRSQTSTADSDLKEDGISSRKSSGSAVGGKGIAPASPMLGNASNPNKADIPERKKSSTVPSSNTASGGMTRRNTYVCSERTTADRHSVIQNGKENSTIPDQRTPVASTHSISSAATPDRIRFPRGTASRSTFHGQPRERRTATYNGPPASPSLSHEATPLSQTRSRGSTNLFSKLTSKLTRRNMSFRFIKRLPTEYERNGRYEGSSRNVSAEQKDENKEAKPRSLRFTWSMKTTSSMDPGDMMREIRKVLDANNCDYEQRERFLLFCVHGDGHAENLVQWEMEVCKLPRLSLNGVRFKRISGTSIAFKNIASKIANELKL

On to `NS(=O)(=O)c1ccc(CNc2nc(Nc3cccc(NC(=O)N4CCCC4)c3)ncc2Br)cc1`, for which the IC50 in series [1] was 283 nM; in series [2], more than 10 µM; in series [5], 317 nM; in series [7], 6.17 µM; in series [8], more than 10 µM. Moreover, in series [3], the Kinetic_solubility turned out to be 20 µM. Moreover, in series [4] (BLD = below limit of detection), the Peff entry is “Bld”. Moreover, the % control in series [6] was 6%.
With `NS(=O)(=O)c1ccc(CNc2nc(Nc3cccc(CN4CCOCC4)c3)ncc2C2CC2)cc1`, the IC50 was 153 nM in series [1], more than 10 µM in series [2], 2.05 µM in series [7] and more than 10 µM in series [8]. In series [3], this compound registered a Kinetic_solubility of 118.7 µM. Besides, the Peff in series [4] is listed as 7.09 10^-7 cm/s. The % control in series [6] came to 51%.
As for `NS(=O)(=O)c1ccc(CNc2nc(Nc3cccc(CN4CCOCC4)c3)ncc2Br)cc1`, the IC50 in series [1] is 158 nM; in series [2] it was more than 10 µM; in series [5], 171 nM; in series [7], more than 10 µM; in series [8], more than 10 µM. The Kinetic solubility in series [3] stood at 4.7 µM. Further, the Peff entry in series [4] (BLD = below limit of detection) is listed as “Bld”. In addition, the % control in series [6] amounted to 7%.
In the case of `c1cc(CN2CCOCC2)cc(Nc2nccc(NCCc3cnc[nH]3)n2)c1`, the IC50 in series [2] is more than 10 µM; in series [5], 176 nM; in series [7], more than 10 µM; in series [8], more than 10 µM. This compound returned a Kinetic solubility in series [3] of 200 µM. In addition, in series [4], the Peff is on record as 1.66 10^-7 cm/s. Moreover, the % control in series [6] is 5%.
